A selection: hits, their analogues and other compounds. The true share with any hit is near 4.1%.
KCNQ1 inh: inhibitors of human KCNQ1 channel, primary screen, cell-based, thallium flux, high-throughput. Potassium voltage-gated channel subfamily KQT member 1 (Homo sapiens), P51787. CHO-K1 KCNQ1, FluxOR thallium flux fluorescence; stronger effect = higher value. B-score at 10 µM. 310,000 compounds, 1.3% hits. AID 2642, 2010;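 active means compounds whose thallium flux B-score, printed positive for inhibition, exceeds three library SD while starting fluorescence stays within three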;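 further: channel opened by potassium depolarization with thallium stimulus after 20 min compound exposure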
hERG rescue: hERG rescue from dofetilide block, primary screen, cell-based, CHO-hERG, FluxOR thallium flux, dofetilide IC70. dofetilide IC70 present. activation (rescue from dofetilide block), less the hit threshold, % at 10 µM. 310,000 compounds, 0.51% hits. AID 1511, 2009;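 active means activation above the mean of controls blocked by dofetilide plus 5 SD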;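 further: thallium influx through hERG after potassium depolarization seen as dye fluorescence rise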
KCNK3 block: human KCNK3 channel inhibitors, primary screen, CHO cells, FluxOR thallium flux, B-score; FluxOR fluorescence; stronger effect = lower value; B-score at 10 µM; 340,000 compounds, 0.84% hits; AID 602410, 2012;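 active means B-score under library mean minus 4 SD, starting fluorescence ratio at most library mean plus 5 SD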;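 further: more negative B-score means stronger inhibition of thallium flux through KCNK3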
KCC2 mod: KCC2 cotransporter modulators, thallium flux, primary screen, cell-based, HEK293 KCC2, FluoZin-2 fluorescence, MLSMR. AID 1456, 2008. B-score of Tl+ flux slope (higher = more flux/activation; lower = inhibition) at 10 µM. KCC2 cells, thallium flux FluoZin-2 fluorescence. Solute carrier family 12 member 5 (Homo sapiens), Q9H2X9. 190,000 compounds, 2.2% hits;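 active means thallium flux slope and its plate-corrected score both differing from the plate sample mean at a set confidence after two filtering rounds, in either direction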;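 further: slope of fluorescence scaled to starting intensity during 10 to 20 s after thallium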
KCNK9 block: KCNK9 potassium channel inhibitors, primary screen, HEK293 cells, thallium flux | Potassium channel subfamily K member 9 (Homo sapiens), Q9NPC2 | FluxOR thallium flux fluorescence; stronger effect = lower value | B-score at 10 µM | 310,000 compounds, 1.2% hits;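 active means ratio B-score over 3 SD below the library mean, with starting fluorescence within 5 SD of its mean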;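 further: negative B-score means less thallium flux so channel inhibition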
Target sequence (Q9NPC2 whole entry, looked up): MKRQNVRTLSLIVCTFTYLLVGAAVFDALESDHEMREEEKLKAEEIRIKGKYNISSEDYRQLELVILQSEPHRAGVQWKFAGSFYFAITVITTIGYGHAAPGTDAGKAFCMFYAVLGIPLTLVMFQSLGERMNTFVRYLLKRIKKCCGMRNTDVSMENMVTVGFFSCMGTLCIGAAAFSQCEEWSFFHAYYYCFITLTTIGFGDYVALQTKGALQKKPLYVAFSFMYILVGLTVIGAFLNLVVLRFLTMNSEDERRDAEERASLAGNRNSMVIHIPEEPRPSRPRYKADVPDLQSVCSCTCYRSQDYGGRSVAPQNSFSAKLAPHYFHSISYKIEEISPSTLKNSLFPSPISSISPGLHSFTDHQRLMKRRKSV
KCNQ1 pot: potentiators or activators of KCNQ1 channel, primary screen, cell-based, thallium flux, high-throughput; B-score at 10 µM; 310,000 compounds, 0.35% hits; AID 2648, 2010; Potassium voltage-gated channel subfamily KQT member 1 (Homo sapiens), P51787; CHO-K1 KCNQ1, thallium flux FluxOR fluorescence; stronger effect = higher value;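 active means fluorescence ratio B-score, a plate-corrected score, at least three library SD, with initial intensity B-score within 5 SD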
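Material: CHO-K1 cells stably expressing KCNQ1. Medium: assay buffer for compound exposure, DMSO matched across wells. Reagent: K+/Tl+ depolarizing stimulus. Compound dosing: single-concentration screen. Times: 37 °C overnight plating, 90-min dark dye load, 20-min compound pretreatment. Technique: FluxOR Tl+ flux fluorescence.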
KCC2 secondary: KCC2 modulators in sodium-free buffer, confirmation, cell-based, HEK293 KCC2, thallium flux, secondary assay; shares compounds with KCC2 mod; FluoZin2 fluorescence; stronger effect = higher value; normalised thallium flux (F/F0 slope) at 10 µM; 3,700 compounds, 15% hits; AID 1713, 2009;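 active means thallium flux slope above the same plate's solvent-only control mean plus 3 SD; inconclusive means the two replicate wells disagree; inactive means no significant difference from solvent-only control wells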
KCC2 bumet counter: thallium flux persisting under bumetanide in KCC2 cells, confirmation, counter-screen for KCC2 modulator project, cell-based, HEK293 KCC2, FluoZin2, secondary assay 3; shares compounds with KCC2 mod; HEK293-KCC2 + bumetanide/ouabain; stronger effect = higher value; normalized thallium flux at 10 µM; 3,700 compounds, 49% hits; AID 1714, 2009;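 active means thallium entry rate above the same plate's blocked-transporter control wells by more than 3 SD; inconclusive means the two repeat wells disagree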;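 further: raw slope of fluorescence over initial fluorescence between 10 and 20 s after thallium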
KCC2 sec2: KCC2 modulators without ouabain present, confirmation, cell-based, HEK293 KCC2, thallium flux, FluoZin2, secondary assay 2 | shares compounds with KCC2 mod | thallium flux FluoZin2 fluorescence; actives lie on both sides; F/F0 rise rate, 10–20 s post-thallium | normalized thallium flux at 10 µM | 3,700 compounds, 23% hits | AID 1715, 2009;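 active means thallium flux slope more than 3 SD above or below the plate's solvent-only control mean, mostly below; inconclusive means the two repeat wells disagreed; inactive means no significant shift from solvent-only controls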;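 further: raw slope with 0.1% DMSO as baseline and bumetanide as block control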
HEK counter1: thallium flux modulation in parental HEK cells, confirmation, counter-screen for KCC2 modulator project, cell-based, counterscreen 1. 3,700 compounds, 46% hits. HEK293 parental cells, thallium flux FluoZin2, ouabain; baseline-ratio fluorescence slope, 10–20 s after thallium. thallium flux rate (normalised fluorescence) at 10 µM. shares compounds with KCC2 mod;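 active means thallium flux rate significantly above the same plate's solvent-only control wells, beyond their mean plus 3 SD; inconclusive means the two replicate wells gave conflicting results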
KCC2 ouabain: KCC2 inhibitors and activators, ouabain retest, confirmation, HEK-KCC2 cells; shares compounds with KCC2 mod; HEK293-KCC2, thallium flux FluoZin2 fluorescence; bidirectional: low = inhibitor, high = activator; raw Tl+ flux slope (below DMSO = inhibition, above = activation) at 10 µM; 3,700 compounds, 48% hits;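 active means thallium flux slope beyond 3 SD from same-plate DMSO control mean in most replicates, usually higher, sometimes lower; inconclusive means repeat tests gave conflicting results; inactive means no significant difference from controls in most replicates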;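 further: slope of initial-normalized fluorescence between seconds 10 and 20 after thallium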
HEK counter2: native HEK Tl+ uptake effects, second counter-screen – HEK cells, counterscreen 2, counter-screen for KCC2 modulator project, confirmation | AID 1718, 2009 | 3,700 compounds, 33% hits | thallium flux slope at 10 µM | HEK293 parental, thallium flux FluoZin-2 fluorescence slope | shares compounds with KCC2 mod;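 active means thallium flux slope above the same plate's solvent-control mean plus 3 SD in both duplicate wells; inconclusive means duplicate wells that disagreed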;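 further: run without ouabain in cells lacking the KCC2 cotransporter; slope of fluorescence scaled to its starting value between 10 and 20 s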
* = called active by the depositor; i = inactive; ? = inconclusive; . = not tested or not shown.

SMILES	KCNQ1 inh	hERG rescue	KCNK3 block	KCC2 mod	KCNK9 block	KCNQ1 pot	KCC2 secondary	KCC2 bumet counter	KCC2 sec2	HEK counter1	KCC2 ouabain	HEK counter2
O=C(N/N=C/c1ccc(-c2cccc([N+](=O)[O-])c2)o1)c1ccccc1O	i	-7	i	3.4*	i	i	0.011	0.024*	0.038	0.012*	0.032*	?
COc1ccccc1C(=O)OCC(=O)Nc1cccc(S(=O)(=O)N2CCCC2)c1	.	.	i	.	.	.	.	.	.	.	.	.
CCN(CC)S(=O)(=O)c1ccc(C(C)NC(=O)Cc2c[nH]c3ccccc23)cc1 (stereo not drawn)	i	-14	i	.	i	i	.	.	.	.	.	.
CN(CC(=O)Nc1ccc(Cl)c(C(F)(F)F)c1)C(=O)c1ccc(N2CCOCC2)c([N+](=O)[O-])c1	i	-23	i	.	i	i	.	.	.	.	.	.
COc1ccc(C(=O)NNC(=S)NC(=O)C(C)(C)C)cc1	i	-12	i	24*	i	i	0.024*	0.036*	?	0.043*	0.042*	0.014*
Cc1ccccc1C(=O)NC1CCN(CC(=O)NC2CCCCC2)CC1	i	-1	i	.	i	i	.	.	.	.	.	.
Cc1ccc(Cl)cc1N1CCN(C(=O)Cc2csc(Nc3nc(=S)[nH]c4ccccc34)n2)CC1	i	-14	i	19*	i	i	0.013*	0.053*	?	0.032*	0.054*	0.014*
COc1ccc(S(=O)(=O)N2CCCCCC2)cc1C(=O)Nc1ccc(C(=O)N(C)C)cc1	.	.	i	.	.	.	.	.	.	.	.	.
COC(=O)CC1C(=O)NCCN1C(=O)CSc1nc2ccccc2o1 (stereo not drawn)	i	-3	i	1.4	i	i	.	.	.	.	.	.
Cc1cc(C)c(C)c(S(=O)(=O)N2CCC(C(=O)NC3=NCCS3)CC2)c1C	.	.	i	.	.	.	.	.	.	.	.	.
O=C(NCc1ccon1)C1CCC(=O)N(CCc2cccc(F)c2)C1 (stereo not drawn)	i	-4	i	.	i	i	.	.	.	.	.	.
Cc1ccc(S(=O)(=O)Nc2ccccc2F)cc1C(=O)NNC(=O)c1ccccc1O	i	-27	i	.	i	i	.	.	.	.	.	.

Source: PubChem BioAssay (several laboratories)
